The record followed here is ChEMBL document CHEMBL1136482, “Substituted azoloquinolines and -quinazolines as new potent farnesyl protein transferase inhibitors” (Bioorg Med Chem Lett, 2003).

Molecules are shown by their SMILES. pIC50: −log10 of the molar value. Activity calls are given as the source filed them. The calls are words filed in the database; no cut-off is given here.

The subject of assay [1] is NIH3T3. Description: T24H-ras-transformed NIH3T3 cell proliferation. The assay is classed as functional, cell-based, Mus musculus.
Assay [2] has as its target T1, Protein farnesyltransferase (Homo sapiens, UniProt P49354+P49356). Description: Inhibition of [3H]FPP incorporation into biotinylated laminB peptide by farnesyl transferase. It counts as protein-complex assay. The essentials:
(§1)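 Isolated FPT enzyme assay measuring incorporation of [3H]-farnesylpyrophosphate into biotinylated laminB peptide. IC50 is the concentration giving 50% reduction of incorporation. Some entries are given as percent inhibition at a single concentration.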

For assay [3], the target named is T1, Protein farnesyltransferase. Briefly: Inhibition of [3H]FPP incorporation into biotinylated laminB peptide by farnesyl transferase 0.1 uM. The assay is classed as protein-complex assay. The essentials: as §1
The subject of assay [4] is NIH3T3. Briefly: In vivo inhibition of T24H-ras NIH3T3 tumor growth in mice (Not significant). The assay is classed as functional, organism-based. Conditions: Mus musculus.
Assay [5] concerns the target T1, Protein farnesyltransferase. Description: Inhibition of [3H]FPP incorporation into biotinylated laminB peptide by farnesyl transferase at 0.1 uM. The assay is classed as protein-complex assay. The essentials:
as §1

Assay [6] addresses T2, Geranylgeranyl transferase type I (Homo sapiens, UniProt P49354+P53609). Description: Inhibition of Geranylgeranylprotein transferase-I catalyzed incorporation of [3H]GGPP into biotinYRASNRSCAIL peptide. It counts as protein-complex assay.
Assay [7] has as its target T2, Geranylgeranyl transferase type I. Briefly: Inhibition of Geranylgeranylprotein transferase-I catalyzed incorporation of [3H]GGPP into biotinYRASNRSCAIL peptide at 10 uM. The assay is classed as protein-complex assay.
Assay [8] concerns NIH3T3. Briefly: (§2) In vivo inhibition of T24H-ras NIH3T3 tumor growth in mice. The assay is classed as functional, Mus musculus.
The species entered for the next assay is Homo sapiens. Briefly: Compound tested for metabolism and expressed as percentage of parent drug remaining after 120 min incubation with human liver microsomes. It counts as functional, organism-based.
The test system of assay [9] is NIH3T3. Described as §2. It counts as functional, Mus musculus. The method, boiled down:
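Mice were inoculated with T24 NIH 3T3 cells. Dosing at 25 mg/kg was oral, once daily, starting 2 days after tumour inoculation. Tumour growth was assessed 17 days after administration and is reported as percentage inhibition of tumour weight.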
The source holds these as a separate data set.

As for `Cn1cncc1C(N)(c1ccc(Cl)cc1)c1ccc2c(c1)c(-c1cccc(Cl)c1)nc1nccn12` (stereo unspecified), the pIC50 was 7.06 with NIH3T3 [1] (Mus musculus, NIH3T3) and 8.30 in assay [2].

`Cn1cncc1C(N)(c1ccc(Cl)cc1)c1ccc2c(c1)c(-c1cccc(Cl)c1)nc1nncn12` (stereo unspecified): the pIC50 in the assay with NIH3T3 [1] (Mus musculus, NIH3T3) is 6.73; in assay [2] it was 8.52.

As for `Cn1cncc1C(N)(c1ccc(Cl)cc1)c1ccc2c(c1)c(-c1cccc(Cl)c1)cc1nccn12` (stereo unspecified), the pIC50 in the assay on NIH3T3 [1] (Mus musculus, NIH3T3) is 7.55; in assay [2], 8.15.

In turn, `Cn1cncc1C(N)(c1ccc(Cl)cc1)c1ccc2c(c1)c(-c1cccc(Cl)c1)cc1nnc(-c3ccccc3)n12` (stereo unspecified) showed a negative-log IC50 (pIC50) with NIH3T3 [1] (Mus musculus, NIH3T3) of 6.52. The compound also displayed an inhibition in assay [3] of 60%.

Turning to `Cc1nnc2cc(-c3cccc(Cl)c3)c3cc(C(N)(c4ccc(Cl)cc4)c4cncn4C)ccc3n12` (stereo unspecified), the pIC50 is 7.76 in the assay on NIH3T3 [1] (Mus musculus, NIH3T3) and 8.82 in [2]. For the same compound, the inhibition result in the assay with NIH3T3 [4] was “inactive”.

For the compound `Cn1cncc1C(N)(c1ccc(Cl)cc1)c1ccc2c(c1)c(-c1cccc(Cl)c1)cc1cnnn12` (stereo unspecified), the inhibition in assay [3] came out at 68%.

`Cn1cncc1C(N)(c1ccc(Cl)cc1)c1ccc2c(c1)c(-c1cccc(Cl)c1)cc1nncn12` (stereo unspecified): in assay [5], the inhibition worked out at 65%.

Regarding `Cn1cncc1C(N)(c1ccc(Cl)cc1)c1ccc2c(c1)c(-c1cccc(Cl)c1)cc1nnnn12` (stereo in doubt; 24), the pIC50 in the assay on NIH3T3 [1] (nih3t3) was 7.26; in assay [6], 6.75; in assay [2] it was 8.46.

In the case of `Cn1cncc1C(N)(c1ccc(Cl)cc1)c1ccc2c(c1)c(-c1cccc(Cl)c1)cc1nnnn12` (stereo in doubt; 24a), in the assay with NIH3T3 [1] (nih3t3), the pIC50 was < 6.30. Also, the Inhibition was 55% in [7] and 36% in [2].

Regarding `Cn1cncc1C(N)(c1ccc(Cl)cc1)c1ccc2c(c1)c(-c1cccc(Cl)c1)cc1nnnn12` (stereo in doubt; 24b) [listing 1 of 2 here], the pIC50 in the assay on NIH3T3 [1] (nih3t3) is 7.70; in assay [6] it was 7.09; in assay [2] it was 8.77.

For the compound `Cn1cncc1C(N)(c1ccc(Cl)cc1)c1ccc2c(c1)c(-c1cccc(Cl)c1)cc1nnnn12` (stereo in doubt; 24b) [listing 2 of 2 here], the inhibition result with NIH3T3 [4] is “inactive”.

With `Cn1cncc1C(N)(c1ccc(Cl)cc1)c1ccc2c(c1)c(-c1cccc(Cl)c1)nc1nnnn12` (stereo in doubt; 43), the results for the negative-log IC50 (pIC50) (with NIH3T3 [1] (nih3t3); in [6]; in [2]) were 7.92, 6.34 and 8.60, respectively.

Regarding `Cn1cncc1C(N)(c1ccc(Cl)cc1)c1ccc2c(c1)c(-c1cccc(Cl)c1)nc1nnnn12` (stereo in doubt; 43a) [listing 1 of 2 here], the negative-log IC50 (pIC50) was 8.00 in the assay with NIH3T3 [1] (nih3t3), < 6.00 in assay [6] and 9.22 in assay [2]. The compound further had an Inhibition with NIH3T3 [8] of 66%.

As to `Cn1cncc1C(N)(c1ccc(Cl)cc1)c1ccc2c(c1)c(-c1cccc(Cl)c1)nc1nnnn12` (stereo in doubt; 43a) [listing 2 of 2 here], the Metabolism in the assay listed under Homo sapiens was found to be 97%.

With `Cn1cncc1C(N)(c1ccc(Cl)cc1)c1ccc2c(c1)c(-c1cccc(Cl)c1)nc1nnnn12` (stereo in doubt; 43b), the pIC50 in the assay on NIH3T3 [1] (nih3t3) is 6.97; in [2] it was 7.66.

In the assay on NIH3T3 [9], `Cn1cncc1[C@@](N)(c1ccc(Cl)cc1)c1ccc2c(c1)c(-c1cccc(Cl)c1)cc(=O)n2C` [TIPIFARNIB] showed an Inhibition of 37%. Besides, the pIC50 in [2] is 9.05. In addition, in the assay listed under Homo sapiens, the Metabolism turned out to be 66%.
